Here are results for 18 compounds from ChEMBL document CHEMBL2150994, “Design, synthesis, and pharmacological evaluation of glutamate carboxypeptidase II (GCPII) inhibitors based on thioalkylbenzoic acid scaffolds” (J Med Chem, 2012).

Data set [1] addresses Glutamate carboxypeptidase 2 (Homo sapiens, UniProt Q04609). Nature of the data set: Inhibition of human recombinant GCP2 using N-acetyl-L-aspartyl-[3H]-L-glutamate as substrate by microplate assay. The procedure, abridged:
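Radiometric enzyme assay using purified human recombinant GCPII with N-acetyl-L-aspartyl-[3H]-L-glutamate as substrate. IC50 was determined.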

Data set [2] deals with Salmonella typhimurium. The experiment in a line: Mutagenic activity in Salmonella typhimurium TA1537 by Ames test in presence of S9 fraction. The class given is toxicity, organism-based. To be noted: salmonella enterica subsp. enterica serovar typhimurium.
In data set [3] the test system is Liver microsomes. Nature of the data set: Metabolic stability in rat liver microsomes after 2 hrs. The class given is ADME, Microsome. The procedure, abridged:
(§1)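 Compound was incubated with liver microsomes from mouse, rat, dog, monkey and human for 2 h. Metabolism was assessed by detection of compound turnover.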

Data set [4] is described as follows: Apparent oral clearance in fasted rat at 10 mg/kg. The class given is ADME, organism-based. On the set-up: dose 10 mg/kg, route oral. To be noted: in vivo. The procedure, abridged:
(§2)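 Fasted rats dosed at 10 mg/kg intravenously (n = 4) or orally (n = 9). Plasma was sampled and the pharmacokinetic parameters Cmax, Tmax, AUCinf, CL/F, terminal t1/2 and oral bioavailability F were derived. Values are given as mean ± deviation for each route.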

Data set [5] can be described thus: AUC (0 to infinity) in fasted rat at 10 mg/kg, iv. The class given is ADME, organism-based. On the set-up: time infinity, dose 10 mg/kg, route intravenous. The note with it: plasma. A digest of the protocol: as §2
The nature of data set [6]: Metabolic stability in monkey liver microsomes after 2 hrs. The class given is ADME, Macaca mulatta, Microsome. The note with it: rhesus monkey. The procedure, abridged:
as §1

For data set [7], the system named is Salmonella typhimurium. The experiment in a line: Mutagenic activity in Salmonella typhimurium TA1535 by Ames test in presence of S9 fraction. The class given is toxicity, organism-based. The note with it: salmonella enterica subsp. enterica serovar typhimurium.
Data set [8] relates to Liver. Nature of the data set: Metabolic stability in mouse liver microsomes after 2 hrs. The class given is ADME, Microsome. The procedure, abridged:
as §1

Data set [9] can be described thus: Inhibition of AMPA receptor at 10 uM. A digest of the protocol: (§3)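 Outsourced receptor binding and enzyme panel, covering NMDA receptor (agonist, glycine, phencyclidine and polyamine sites), AMPA, kainate, strychnine-sensitive glycine receptor and kidney-type glutaminase. Percent inhibition was measured at 10 μM, with glutaminase tested up to 100 μM.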
A short description of data set [10]: Inhibition of strychnine-sensitive glycine receptor at 10 uM. A digest of the protocol: as §3
The subject of data set [11] is Salmonella typhimurium. The experiment in a line: Mutagenic activity in Salmonella typhimurium TA98 by Ames test in absence of S9 fraction. The class given is toxicity, organism-based. To be noted: salmonella enterica subsp. enterica serovar typhimurium.
The nature of data set [12]: Tmax in fasted rat at 10 mg/kg, po. The class given is ADME, organism-based. On the set-up: dose 10 mg/kg, route oral. The note with it: in vivo. A digest of the protocol: as §2
The nature of data set [13]: Inhibition of NMDA receptor phencyclidine binding site at 10 uM. A digest of the protocol: as §3
Data set [14] has as its target Voltage-gated inwardly rectifying potassium channel KCNH2 (Homo sapiens, UniProt Q12809). The experiment in a line: Inhibition of human ERG upto 100 uM. A digest of the protocol: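 hERG channel assay run by an external contractor, with compound tested at concentrations up to 100 μM.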
Data set [15] has as its system Salmonella typhimurium. Nature of the data set: Mutagenic activity in Salmonella typhimurium TA1537 by Ames test in absence of S9 fraction. The note with it: salmonella enterica subsp. enterica serovar typhimurium. The class given is toxicity, organism-based.
Data set [16] has as its system Salmonella typhimurium. The experiment in a line: Mutagenic activity in Salmonella typhimurium TA100 by Ames test in absence of S9 fraction. The class given is toxicity, organism-based. To be noted: salmonella enterica subsp. enterica serovar typhimurium.
The nature of data set [17]: Inhibition of NMDA receptor polyamine binding site at 10 uM. A digest of the protocol: as §3
Data set [18] in a line: Inhibition of kainate receptor at 10 uM. The procedure, abridged: as §3
For data set [19], the system named is Liver microsomes. Nature of the data set: Metabolic stability in human liver microsomes after 2 hrs. The class given is ADME, Microsome. The procedure, abridged: as §1
The nature of data set [20]: Cmax in fasted rat at 10 mg/kg, po. The class given is ADME, organism-based. On the set-up: dose 10 mg/kg, route oral. To be noted: in vivo. A digest of the protocol: as §2
For data set [21], the system named is Salmonella typhimurium. Nature of the data set: Mutagenic activity in Salmonella typhimurium TA100 by Ames test in presence of S9 fraction. The class given is toxicity, organism-based. The note with it: salmonella enterica subsp. enterica serovar typhimurium.
The nature of data set [22]: Apparent oral clearance in fasted rat at 10 mg/kg, iv. The class given is ADME, organism-based. On the set-up: dose 10 mg/kg, route oral. To be noted: in vivo. The procedure, abridged: as §2
In data set [23] the target is T1, Glutaminase kidney isoform, mitochondrial (Homo sapiens) (UniProt O94925).
T1 sequence (whole entry): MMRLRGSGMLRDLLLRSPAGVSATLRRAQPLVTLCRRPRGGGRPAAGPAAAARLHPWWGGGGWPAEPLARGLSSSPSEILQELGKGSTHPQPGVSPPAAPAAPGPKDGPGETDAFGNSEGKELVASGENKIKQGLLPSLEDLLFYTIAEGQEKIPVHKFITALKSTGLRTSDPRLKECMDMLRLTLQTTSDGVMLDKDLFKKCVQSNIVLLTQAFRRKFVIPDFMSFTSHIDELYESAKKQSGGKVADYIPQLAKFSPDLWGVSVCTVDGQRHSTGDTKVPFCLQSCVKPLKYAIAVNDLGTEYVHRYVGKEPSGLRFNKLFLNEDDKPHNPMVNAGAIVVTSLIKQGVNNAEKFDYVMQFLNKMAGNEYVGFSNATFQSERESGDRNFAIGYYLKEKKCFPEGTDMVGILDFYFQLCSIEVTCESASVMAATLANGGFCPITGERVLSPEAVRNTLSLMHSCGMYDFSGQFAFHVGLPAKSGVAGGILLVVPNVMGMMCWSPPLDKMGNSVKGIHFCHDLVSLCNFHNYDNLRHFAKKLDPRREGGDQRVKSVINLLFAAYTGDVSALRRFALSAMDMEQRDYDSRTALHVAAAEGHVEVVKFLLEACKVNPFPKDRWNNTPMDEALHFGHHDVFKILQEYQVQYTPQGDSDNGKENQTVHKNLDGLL
The experiment in a line: Inhibition of glutaminase kidney isoform at 100 uM.

Data set [24] is described as follows: Inhibition of NMDA receptor at 10 uM. The procedure, abridged: as §3
The nature of data set [25]: Terminal half life in fasted rat at 10 mg/kg, po. To be noted: in vivo, read-out: beta t1/2 (converted). Further details: dose 10 mg/kg, route oral. The class given is ADME, organism-based. A digest of the protocol:
as §2

Data set [26] can be described thus: Terminal half life in fasted rat at 10 mg/kg, iv. To be noted: in vivo, read-out: beta t1/2 (converted). The class given is ADME, organism-based. On the set-up: dose 10 mg/kg, route intravenous. The procedure, abridged:
as §2

Data set [27] deals with Salmonella typhimurium. The experiment in a line: Mutagenic activity in Salmonella typhimurium TA1535 by Ames test in absence of S9 fraction. The note with it: salmonella enterica subsp. enterica serovar typhimurium. The class given is toxicity, organism-based.
The nature of data set [28]: Oral bioavailability in fasted rat at 10 mg/kg. The class given is ADME, organism-based. To be noted: in vivo. The procedure, abridged:
as §2

A short description of data set [29]: Inhibition of NMDA receptor glycine binding site at 10 uM. A digest of the protocol: as §3
A short description of data set [30]: AUC (0 to infinity) in fasted rat at 10 mg/kg, po. The class given is ADME, organism-based. Further details: time infinity, dose 10 mg/kg, route oral. To be noted: plasma. A digest of the protocol: as §2
The subject of a further data set is Rattus norvegicus. Nature of the data set: Antinociceptive activity in rat chronic constriction injury neuropathic pain model assessed as reduction of thermal hyperalgesia at 0.1 mg/kg/day measured on day 8 and 12 relative to vehicle-treated control. The class given is functional, organism-based. A digest of the protocol: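 Rat chronic constriction injury model of neuropathic pain, after Bennett. Dosing was oral at 0.1 mg kg-1 day-1 against vehicle-treated controls. Read-out was thermal hyperalgesia on days 8 and 12, with significance at p < 0.05.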

The subject of data set [31] is Liver. The experiment in a line: Metabolic stability in dog liver microsomes after 2 hrs. The class given is ADME, Canis lupus familiaris, Microsome. The procedure, abridged:
as §1

Data set [32] concerns Salmonella typhimurium. The experiment in a line: Mutagenic activity in Salmonella typhimurium TA98 by Ames test in presence of S9 fraction. To be noted: salmonella enterica subsp. enterica serovar typhimurium. The class given is toxicity, organism-based.

The structures appear in SMILES notation. Calls of active or inactive are those of the source. The calls are words filed in the database; no cut-off is given here.

Sequence of Glutamate carboxypeptidase 2 (Q04609 whole entry): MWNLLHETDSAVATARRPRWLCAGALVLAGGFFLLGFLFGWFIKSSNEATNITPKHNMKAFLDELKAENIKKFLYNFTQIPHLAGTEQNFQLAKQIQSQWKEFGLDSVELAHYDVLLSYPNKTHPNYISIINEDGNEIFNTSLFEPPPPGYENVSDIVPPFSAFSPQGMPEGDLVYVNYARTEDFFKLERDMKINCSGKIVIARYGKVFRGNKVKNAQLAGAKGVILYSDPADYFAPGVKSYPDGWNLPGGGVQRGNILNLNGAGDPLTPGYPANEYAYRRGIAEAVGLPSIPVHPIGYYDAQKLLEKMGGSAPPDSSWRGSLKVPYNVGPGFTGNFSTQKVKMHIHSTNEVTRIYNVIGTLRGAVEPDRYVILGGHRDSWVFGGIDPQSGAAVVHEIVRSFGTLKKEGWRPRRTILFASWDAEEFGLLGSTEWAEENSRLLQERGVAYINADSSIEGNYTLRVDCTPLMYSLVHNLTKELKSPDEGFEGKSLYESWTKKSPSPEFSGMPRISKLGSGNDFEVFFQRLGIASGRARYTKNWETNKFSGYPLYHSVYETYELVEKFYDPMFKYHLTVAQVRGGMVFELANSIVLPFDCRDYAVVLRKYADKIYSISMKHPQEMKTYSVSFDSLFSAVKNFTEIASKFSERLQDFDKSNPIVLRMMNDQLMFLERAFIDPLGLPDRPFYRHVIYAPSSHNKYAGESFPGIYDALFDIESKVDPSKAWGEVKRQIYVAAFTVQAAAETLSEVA
Sequence of Voltage-gated inwardly rectifying potassium channel KCNH2 (Q12809 whole entry): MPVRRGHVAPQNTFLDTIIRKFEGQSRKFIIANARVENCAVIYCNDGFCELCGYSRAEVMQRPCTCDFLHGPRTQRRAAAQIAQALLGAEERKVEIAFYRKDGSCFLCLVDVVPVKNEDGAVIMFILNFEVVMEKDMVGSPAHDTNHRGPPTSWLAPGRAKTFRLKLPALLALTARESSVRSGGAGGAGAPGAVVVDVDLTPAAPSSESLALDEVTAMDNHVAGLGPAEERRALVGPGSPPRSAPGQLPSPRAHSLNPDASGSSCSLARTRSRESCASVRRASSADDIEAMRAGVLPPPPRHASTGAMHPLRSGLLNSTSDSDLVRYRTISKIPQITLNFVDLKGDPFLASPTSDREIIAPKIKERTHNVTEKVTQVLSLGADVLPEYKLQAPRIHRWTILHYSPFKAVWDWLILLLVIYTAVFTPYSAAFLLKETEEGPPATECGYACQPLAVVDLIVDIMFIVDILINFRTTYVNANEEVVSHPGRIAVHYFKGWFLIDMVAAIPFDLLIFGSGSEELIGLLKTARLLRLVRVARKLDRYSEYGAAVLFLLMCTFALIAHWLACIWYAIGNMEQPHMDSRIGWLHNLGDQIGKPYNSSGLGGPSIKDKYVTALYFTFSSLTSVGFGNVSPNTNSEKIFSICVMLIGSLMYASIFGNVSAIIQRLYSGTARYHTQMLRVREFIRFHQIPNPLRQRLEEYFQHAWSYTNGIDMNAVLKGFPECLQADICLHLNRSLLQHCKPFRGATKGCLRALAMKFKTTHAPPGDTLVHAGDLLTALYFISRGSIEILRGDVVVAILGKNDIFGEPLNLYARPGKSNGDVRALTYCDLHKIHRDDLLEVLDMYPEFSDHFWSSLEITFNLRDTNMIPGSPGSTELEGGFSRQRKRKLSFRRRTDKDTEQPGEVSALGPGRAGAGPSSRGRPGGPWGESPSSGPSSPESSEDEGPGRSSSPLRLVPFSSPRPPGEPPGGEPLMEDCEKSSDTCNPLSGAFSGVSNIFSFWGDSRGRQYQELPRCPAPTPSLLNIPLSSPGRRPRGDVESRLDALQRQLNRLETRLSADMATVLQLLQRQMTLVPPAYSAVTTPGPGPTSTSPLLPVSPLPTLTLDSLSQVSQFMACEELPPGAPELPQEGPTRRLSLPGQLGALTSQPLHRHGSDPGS

Turning to `O=C(O)c1c(CCS)cccc1OCc1ccccc1`, in data set [1], the 50% inhibitory concentration (IC50) was determined as 200 nM.
In the case of `O=C(O)c1cccc(-c2cccc(CCS)c2C(=O)O)c1`, the Activity result in the data set with Salmonella typhimurium [2], with Salmonella typhimurium [7], in the data set with Salmonella typhimurium [11], in the data set on Salmonella typhimurium [15], in the data set with Salmonella typhimurium [16] and in the data set with Salmonella typhimurium [21] was “Non-toxic” in each case. The Activity entry in the data set with Salmonella typhimurium [27] and in the data set on Salmonella typhimurium [32] was “Non-toxic” each time. The Stability result (with Liver microsomes [3]; in [6]; with Liver [8]; in the data set on Liver microsomes [19]; in the data set on Liver [31]) was “Stable” each time. In addition, the apparent clearance CL/F in data set [4] was 5.3 mL/min/kg; in data set [22] it was 4.45 mL/min/kg. Further, the AUC(0-inf) was 90600 ng·h/mL in data set [5] and 33800 ng·h/mL in [30]. Moreover, the inhibition result in [9], in [10], in data set [13], in [17], in data set [18] and in data set [23] was “inactive” throughout. The Tmax in data set [12] came to 1.1 h. Moreover, in data set [14], the “inhibition (INH)” value was “Not Active”. Besides, the peak concentration (Cmax) in [20] turned out to be 7100 ng/mL. Moreover, the results for the inhibition in data set [24] and in data set [29] were under 5% and 12%, respectively. Besides, the figures for the half-life in [25] and in [26] were 3.2 h and 3.6 h, respectively. Also, the bioavailability in [28] was 37%. Also, in the data set on Rattus norvegicus, the result was Active.
As for `O=C(O)c1ccc(COc2ccc(CS)cc2C(=O)O)cc1`, the IC50 in data set [1] stood at 16 nM.
Same read-out and setting: in the case of `O=C(O)c1ccccc1COc1cccc(CCS)c1C(=O)O` it was 140 nM.
The same measure, in the same setting: in the case of `O=C(O)c1cc(CS)ccc1-c1ccccc1` it was 5700 nM; in that of `O=C(O)c1cccc(-c2ccc(CS)cc2C(=O)O)c1`, 38 nM.
Same read-out and setting: in the case of `O=C(O)c1c(CCS)cccc1-c1ccccc1` it was 1400 nM.
Consider `O=C(O)c1ccccc1-c1ccc(CS)cc1C(=O)O`, for which the IC50 in data set [1] turned out to be 340 nM.
Same read-out and setting: in the case of `O=C(O)c1ccccc1CCS` it was 930 nM; in that of `O=C(O)c1ccccc1COc1ccc(CS)cc1C(=O)O`, 41 nM; in that of `O=C(O)c1ccc(COc2cccc(CCS)c2C(=O)O)cc1`, 200 nM.
`O=C(O)CCC(CCCS)C(=O)O` (centres undefined): the AUC(0-inf) in data set [30] was found to be 1820 ng·h/mL.
Take `O=C(O)c1cccc(COc2ccc(CS)cc2C(=O)O)c1`: the IC50 in [1] turned out to be 2 nM.
Still for that read-out and setting: the value for `O=C(O)c1cccc(CS)c1` was 1300 nM; that for `O=C(O)c1ccc(-c2ccc(CS)cc2C(=O)O)cc1` was 52 nM; that for `O=C(O)c1ccccc1-c1cccc(CCS)c1C(=O)O` was 230 nM.
On the same count and under the same terms, the value for `O=C(O)c1cccc(COc2cccc(CCS)c2C(=O)O)c1` was 69 nM.
Still for that read-out and setting: in the case of `O=C(O)c1ccc(-c2cccc(CCS)c2C(=O)O)cc1` it was 7 nM.
